Measured values taken from ChEMBL document CHEMBL3244400, “Synthesis of 3,4-dihydro-4-oxothieno[2,3-d]pyrimidine-2-carboxylates, a new series of orally active antiallergy agents” (J Med Chem, 1979).

Legend:
Type in all cases: functional
[1] = test system: Rattus norvegicus; experiment: Inhibition of egg albumin-induced allergic bronchospasm in sensitized, spontaneously breathing and anesthesized Harlan-Wistar rat assessed as drop in pulmonary arterial blood pressure at 2 mg/kg, iv administered 1 min prior to antigen challenge (reference value: 36.4 +/- 3.5 %)
Outline: (§1)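 Male Harlan-Wistar rats (225–275 g) were sensitized with EA im (1 mg/rat) plus pertussis vaccine ip. After 13–15 days they were urethane-anesthetized (1.5 g/kg ip). Drug was given intraduodenally in methocel or iv in saline, then EA 2 mg/rat iv. Pulmonary ventilation pressure and mean arterial pressure were recorded. Individual responses were compared with a separate vehicle-control group mean; 4–15 rats/group.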

[2] = test system: Mast cell; experiment: Inhibition of histamine release in Sprague-Dawley rat peritoneal mast cells at 5 uM after 10 mins by fluorimetry relative to control
Outline: (§2)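 Peritoneal lavage cells from male Sprague–Dawley rats (200–300 g) were sensitized for 2 h at 37 °C in rat anti-EA serum with heparin. Cells were resuspended in buffered HBSS and challenged with EA. Drug was added together with antigen. After 10 min incubation, histamine was measured fluorimetrically. % inhibition was calculated versus release without drug.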

[3] = test system: Rattus norvegicus; experiment: Inhibition of egg albumin-induced allergic bronchospasm in sensitized, spontaneously breathing and anesthesized Harlan-Wistar rat assessed as drop in mean arterial blood pressure at 2 mg/kg, iv administered 1 min prior to antigen challenge (reference value: 49.7+/- 1.9 %); outline: as §1
[4] = test system: Mast cell; experiment: Inhibition of histamine release in Sprague-Dawley rat peritoneal mast cells at 1.25 uM after 10 mins by fluorimetry relative to control; outline: as §2
[5] = test system: Rattus norvegicus; experiment: Inhibition of egg albumin-induced allergic bronchospasm in sensitized, spontaneously breathing and anesthesized Harlan-Wistar rat assessed as inhibition of control allergic hypotension response at 2 mg/kg, iv administered 1 min prior to antigen challenge; outline: as §1
[6] = test system: Rattus norvegicus; experiment: Antiallergic activity against egg albumin-induced anaphylaxis in iv dosed sensitized rat compound administered 15 mins prior to antigen challenge as single dose by passive cutaneous anaphylaxis test
Outline: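 Male Sprague–Dawley or Wistar rats (100–150 g) were passively sensitized by two intradermal dilutions of rat anti-egg-albumin serum, which was mainly IgE and raised with EA im (10 mg/kg) plus killed pertussis vaccine iv. After 48 h, drug or vehicle was given. Rats were then challenged iv with EA plus Evans Blue (25 mg/kg each). Spot diameter was read 20–30 min later; ≥5 rats/compound. % inhibition was calculated versus control mean diameter.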

[7] = test system: Mast cell; experiment: Inhibition of histamine release in Sprague-Dawley rat peritoneal mast cells at 20 uM after 10 mins by fluorimetry relative to control; outline: as §2
[8] = test system: Rattus norvegicus; experiment: Inhibition of egg albumin-induced allergic bronchospasm in sensitized, spontaneously breathing and anesthesized Harlan-Wistar rat assessed as inhibition of control allergic bronchospasm response at 2 mg/kg, iv administered 1 min prior to antigen challenge; outline: as §1
[9] = test system: Rattus norvegicus; experiment: Inhibition of egg albumin-induced allergic bronchospasm in sensitized, spontaneously breathing and anesthesized Harlan-Wistar rat assessed as drop in pulmonary arterial blood pressure at 3.125 mg/kg administered intraduodenally 15 min prior to antigen challenge (reference value: 32.2 +/- 4.7 %); conditions: route intraduodenal; outline: as §1
[10] = test system: Rattus norvegicus; experiment: Inhibition of egg albumin-induced allergic bronchospasm in sensitized, spontaneously breathing and anesthesized Harlan-Wistar rat assessed as inhibition of control allergic hypotension response at 1.56 mg/kg administered intraduodenally 15 min prior to antigen challenge; conditions: route intraduodenal; outline: as §1
[11] = test system: Rattus norvegicus; experiment: Inhibition of egg albumin-induced allergic bronchospasm in sensitized, spontaneously breathing and anesthesized Harlan-Wistar rat assessed as inhibition of control allergic hypotension response compound administered intraduodenally 15 min prior to antigen challenge; conditions: in the assay text read “bronchospasm response” for “hypotension response”; outline: as §1
[12] = test system: Rattus norvegicus; experiment: Inhibition of egg albumin-induced allergic bronchospasm in sensitized, spontaneously breathing and anesthesized Harlan-Wistar rat assessed as drop in pulmonary arterial blood pressure at 50 mg/kg administered intraduodenally 15 min prior to antigen challenge (reference value: 32.2 +/- 4.7 %); conditions: route intraduodenal; outline: as §1
[13] = test system: Rattus norvegicus; experiment: Inhibition of egg albumin-induced allergic bronchospasm in sensitized, spontaneously breathing and anesthesized Harlan-Wistar rat assessed as inhibition of control allergic hypotension response at 3.125 mg/kg administered intraduodenally 15 min prior to antigen challenge; conditions: route intraduodenal; outline: as §1
[14] = test system: Rattus norvegicus; experiment: Inhibition of egg albumin-induced allergic bronchospasm in sensitized, spontaneously breathing and anesthesized Harlan-Wistar rat assessed as inhibition of control allergic hypotension response at 50 mg/kg administered intraduodenally 15 min prior to antigen challenge; conditions: route intraduodenal; outline: as §1
[15] = test system: Rattus norvegicus; experiment: Inhibition of egg albumin-induced allergic bronchospasm in sensitized, spontaneously breathing and anesthesized Harlan-Wistar rat assessed as inhibition of control allergic hypotension response at 6.25 mg/kg administered intraduodenally 15 min prior to antigen challenge; conditions: route intraduodenal; outline: as §1
[16] = test system: Rattus norvegicus; experiment: Inhibition of egg albumin-induced allergic bronchospasm in sensitized, spontaneously breathing and anesthesized Harlan-Wistar rat assessed as drop in mean arterial blood pressure at 1.56 mg/kg administered intraduodenally 15 min prior to antigen challenge (reference value: 46.3 +/- 3.5 %); conditions: route intraduodenal; outline: as §1
[17] = test system: Rattus norvegicus; experiment: Inhibition of egg albumin-induced allergic bronchospasm in sensitized, spontaneously breathing and anesthesized Harlan-Wistar rat assessed as inhibition of control allergic bronchospasm response at 50 mg/kg administered intraduodenally 15 min prior to antigen challenge; conditions: route intraduodenal; outline: as §1
[18] = test system: Rattus norvegicus; experiment: Inhibition of egg albumin-induced allergic bronchospasm in sensitized, spontaneously breathing and anesthesized Harlan-Wistar rat assessed as drop in mean arterial blood pressure at 6.25 mg/kg administered intraduodenally 15 min prior to antigen challenge (reference value: 46.3 +/- 3.5 %); conditions: route intraduodenal; outline: as §1
[19] = test system: Rattus norvegicus; experiment: Inhibition of egg albumin-induced allergic bronchospasm in sensitized, spontaneously breathing and anesthesized Harlan-Wistar rat assessed as drop in pulmonary arterial blood pressure at 12.5 mg/kg administered intraduodenally 15 min prior to antigen challenge (reference value: 32.2 +/- 4.7 %); conditions: route intraduodenal; outline: as §1
[20] = test system: Rattus norvegicus; experiment: Inhibition of egg albumin-induced allergic bronchospasm in sensitized, spontaneously breathing and anesthesized Harlan-Wistar rat assessed as drop in pulmonary arterial blood pressure at 1.56 mg/kg administered intraduodenally 15 min prior to antigen challenge (reference value: 32.2 +/- 4.7 %); conditions: route intraduodenal; outline: as §1
[21] = test system: Rattus norvegicus; experiment: Inhibition of egg albumin-induced allergic bronchospasm in sensitized, spontaneously breathing and anesthesized Harlan-Wistar rat assessed as inhibition of control allergic bronchospasm response at 1.56 mg/kg administered intraduodenally 15 min prior to antigen challenge; conditions: route intraduodenal; outline: as §1
[22] = test system: Rattus norvegicus; experiment: Inhibition of egg albumin-induced allergic bronchospasm in sensitized, spontaneously breathing and anesthesized Harlan-Wistar rat assessed as drop in pulmonary arterial blood pressure at 6.25 mg/kg administered intraduodenally 15 min prior to antigen challenge (reference value: 32.2 +/- 4.7 %); conditions: route intraduodenal; outline: as §1
[23] = test system: Rattus norvegicus; experiment: Inhibition of egg albumin-induced allergic bronchospasm in sensitized, spontaneously breathing and anesthesized Harlan-Wistar rat assessed as inhibition of control allergic bronchospasm response at 6.25 mg/kg administered intraduodenally 15 min prior to antigen challenge; conditions: route intraduodenal; outline: as §1
[24] = test system: Rattus norvegicus; experiment: Inhibition of egg albumin-induced allergic bronchospasm in sensitized, spontaneously breathing and anesthesized Harlan-Wistar rat assessed as inhibition of control allergic bronchospasm response at 12.5 mg/kg administered intraduodenally 15 min prior to antigen challenge; conditions: route intraduodenal; outline: as §1
[25] = test system: Rattus norvegicus; experiment: Inhibition of egg albumin-induced allergic bronchospasm in sensitized, spontaneously breathing and anesthesized Harlan-Wistar rat assessed as drop in mean arterial blood pressure at 50 mg/kg administered intraduodenally 15 min prior to antigen challenge (reference value: 46.3 +/- 3.5 %); conditions: route intraduodenal; outline: as §1
[26] = test system: Rattus norvegicus; experiment: Inhibition of egg albumin-induced allergic bronchospasm in sensitized, spontaneously breathing and anesthesized Harlan-Wistar rat assessed as drop in mean arterial blood pressure at 12.5 mg/kg administered intraduodenally 15 min prior to antigen challenge (reference value: 46.3 +/- 3.5 %); conditions: route intraduodenal; outline: as §1
[27] = test system: Rattus norvegicus; experiment: Inhibition of egg albumin-induced allergic bronchospasm in sensitized, spontaneously breathing and anesthesized Harlan-Wistar rat assessed as inhibition of control allergic bronchospasm response at 3.125 mg/kg administered intraduodenally 15 min prior to antigen challenge; conditions: route intraduodenal; outline: as §1
[28] = test system: Rattus norvegicus; experiment: Inhibition of egg albumin-induced allergic bronchospasm in sensitized, spontaneously breathing and anesthesized Harlan-Wistar rat assessed as inhibition of control allergic hypotension response at 12.5 mg/kg administered intraduodenally 15 min prior to antigen challenge; conditions: route intraduodenal; outline: as §1
[29] = test system: Rattus norvegicus; experiment: Inhibition of egg albumin-induced allergic bronchospasm in sensitized, spontaneously breathing and anesthesized Harlan-Wistar rat assessed as inhibition of control allergic bronchospasm response compound administered intraduodenally 15 min prior to antigen challenge; outline: as §1
[30] = test system: Rattus norvegicus; experiment: Inhibition of egg albumin-induced allergic bronchospasm in sensitized, spontaneously breathing and anesthesized Harlan-Wistar rat assessed as drop in mean arterial blood pressure at 3.125 mg/kg administered intraduodenally 15 min prior to antigen challenge (reference value: 46.3 +/- 3.5 %); conditions: route intraduodenal; outline: as §1

Structure (SMILES): O=C([O-])c1cc(=O)c2c(OCC(O)COc3cccc4oc(C(=O)[O-])cc(=O)c34)cccc2o1.[Na+].[Na+] [CROMOLYN SODIUM]
- inhibition in vivo at 2 mg/kg [1]: 13%
- inhibition at 5 µM [2]: 50%
- inhibition in vivo at 2 mg/kg [3]: 38.8%
- inhibition at 1.25 µM [4]: 20%
- inhibition in vivo at 2 mg/kg [5]: 22.4%
- ED50 [6]: 0.6 mg/kg
- inhibition at 20 µM [7]: 75%
- inhibition in vivo at 2 mg/kg [8]: 63.8%

Structure (SMILES): CCCCCCc1sc2nc(C(=O)[O-])nc([O-])c2c1C.O.[Na+].[Na+]
- inhibition in vivo at 3.125 mg/kg [9]: 27.6%
- inhibition in vivo at 1.56 mg/kg [10]: 0%
- inhibition [11]: Dose-dependent effect
- ED50 ([11]; intraduodenal): 3.8 mg/kg
- inhibition in vivo at 50 mg/kg [12]: 14%
- inhibition in vivo at 3.125 mg/kg [13]: 15.4%
- inhibition in vivo at 50 mg/kg [14]: 14%
- inhibition in vivo at 6.25 mg/kg [15]: 28.8%
- inhibition in vivo at 1.56 mg/kg [16]: 63.8%
- inhibition in vivo at 50 mg/kg [17]: 61.2%
- inhibition in vivo at 6.25 mg/kg [18]: 38.4%
- inhibition in vivo at 12.5 mg/kg [19]: 21.6%
- inhibition in vivo at 1.56 mg/kg [20]: 42%
- inhibition in vivo at 1.56 mg/kg [21]: 9.4%
- inhibition in vivo at 6.25 mg/kg [22]: 28%
- inhibition in vivo at 6.25 mg/kg [23]: 34.2%
- inhibition in vivo at 12.5 mg/kg [24]: 41%
- inhibition in vivo at 50 mg/kg [25]: 45%
- inhibition in vivo at 12.5 mg/kg [26]: 55.2%
- inhibition in vivo at 3.125 mg/kg [27]: 28.3%
- inhibition in vivo at 12.5 mg/kg [28]: 0%
- inhibition [29]: Dose-dependent effect
- ED50 ([29]; intraduodenal): 3.8 mg/kg
- inhibition in vivo at 3.125 mg/kg [30]: 47.6%
